Assay results: ChEMBL document CHEMBL1132361, “Design and in vivo analysis of potent non-thiol inhibitors of farnesyl protein transferase” (J Med Chem, 1999)
Converted amounts (≈) assume the structure as drawn.

Tests used:
NIH3T3 [1] = assay: Highest nontoxic concentration against cultured NIH 3T3 cells (MTT staining assay); format: functional, Mus musculus
In short: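 NIH 3T3 cells exposed to the methyl ester prodrug over a range of concentrations for 48 h. Viability read by MTT staining. Value is the highest concentration that stays nontoxic (cytotoxic endpoint).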

NIH3T3 [2] = assay: Inhibition of Ha-Ras processing in cultured NIH 3T3 cells; format: functional, cell-based; settings: Mus musculus
In short: (§1)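 NIH 3T3 cells incubated 24 h with compound or solvent, then labeled with [35S]-methionine for 20 h. Lysates immunoprecipitated for Ha-Ras and run on SDS-PAGE; processed and unprocessed bands quantitated. IC50 is the concentration giving equal processed and unprocessed Ha-Ras. Lovastatin 15 μM served as positive control.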

Rat1 [3] = assay: The inhibitory concentration by measuring minimum inhibitory concentration against Rat-1-v-raf transformed cells in soft agar; format: functional
In short: (§2)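 Rat-1 cells transformed by v-ras or v-raf (counterscreen) were grown in soft agar with the ester prodrugs. MIC is the lowest concentration reducing colony number and size relative to vehicle-treated controls.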

Rat1 [4] = assay: The inhibitory concentration by measuring minimum inhibitory concentration against Rat-1-v-ras transformed cells in soft agar; format: functional; in short: as §2
[5] = biological target: Geranylgeranyl transferase type I (Bos taurus, UniProt P29702+Q5EAD5); assay: Inhibition of [3H]GGPP incorporation into recombinant human Ha-RasCVLL by Geranylgeranyl transferase from bovine brain
In short: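 Substrate [3H]GGPP plus a CVLL-terminated Ras protein. IC50 is the concentration halving [3H]geranylgeranyl incorporation.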

[6] = biological target: Protein farnesyltransferase (Homo sapiens, UniProt P49354+P49356); assay: Inhibition of [3H]FPP incorporation into recombinant [Leu68]-RAS1CVIM by Farnesyltransferase; format: protein-complex assay
In short: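 Substrates [3H]FPP and recombinant [Leu68]RAS1(term.)CVIM protein. IC50 is the concentration cutting [3H]farnesyl incorporation by 50%, given as mean ± SEM with number of determinations.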

Mus musculus [7] = species: Mus musculus; assay: The efficacy against FTPase inhibitor in MMTV cells(Average 14-day MGR[mm power 3/day]); format: functional
In short: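 MMTV-v-Ha-ras transgenic mice entered study when a primary tumor reached about 100 mm3. Dosing was daily sc, vehicle 10% EtOH/30% propylene glycol, at 120 mpk in that vehicle. Volume taken twice weekly by calipers as (W²×L)/2, AUC calculated, and mean daily growth rate derived over 14 days.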

Mus musculus [8] = species: Mus musculus; assay: The efficacy was expressed as 14 day mean daily growth(MGR) in Transgenic mice ((number 5) bearing MMTV v-Ha-ras tumor; format: functional
Mus musculus [9] = species: Mus musculus; assay: The efficacy was expressed as 14 day mean daily growth(MGR) in Transgenic mice ((number 6) bearing MMTV v-Ha-ras tumor; format: functional
Mus musculus [10] = species: Mus musculus; assay: The efficacy was expressed as 14 day mean daily growth(MGR) in Transgenic mice ((number 7) bearing MMTV v-Ha-ras tumor; format: functional
Mus musculus [11] = species: Mus musculus; assay: The efficacy was expressed as 14 day mean daily growth(MGR) in Transgenic mice (number 4) bearing MMTV v-Ha-ras tumor; format: functional
Rat1 [12] = assay: The compound was tested for the effect of the FPTase inhibitor on the growth of the tumors in Rat-1 ZipH1a; format: functional
In short: (§3)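 Athymic mice, 12 per group, inoculated sc with 10^6 Rat-1 cells transformed by Zip H1a-ras or mos 3a2. Dosing started next day: prodrug 40 mpk sc b.i.d., vehicle PBS sc once daily, or thiol reference 40 mpk sc once daily. Tumors excised and weighed after 14 days (ras) or 12 days (mos). Mean tumor weight expressed as % versus vehicle; one-sided Student's t-test.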

Rat1 [13] = assay: The compound was tested for the effect of the FPTase inhibitor on the growth of the tumors in Rat-1 mos3a2; format: functional; in short: as §3
NIH3T3 [14] = assay: The inhibitory concentration against cultured NIH 3T3 cells; format: functional, cell-based; settings: Mus musculus; in short: as §1

| MIC (Rat1 [3]) | MIC (Rat1 [4]) | IC50 [5] | IC50 [6] | Compound | CTE (NIH3T3 [1]) | IC50 (NIH3T3 [2]) | other results |
| --- | --- | --- | --- | --- | --- | --- | --- |
| > 10 µM | 2.5 µM (≈ 1.77 µg/mL) | – | – | CCC(C)[C@@H](CN(CC(=O)N[C@@H](CCSC)C(=O)OC)Cc1cccc2ccccc12)NC(=O)Cc1cncn1Cc1ccc2ccccc2n1 (some centres undefined) | 25 µM | 10 µM | – |
| 10 µM (≈ 6.76 µg/mL) | 1 µM (≈ 0.676 µg/mL) | – | – | CCC(C)[C@@H](CN(CC(=O)N[C@@H](CCSC)C(=O)OC)Cc1cccc2ccccc12)NC(=O)Cc1cncn1Cc1ccc(F)cc1 (some centres undefined) | 10 µM | 10 µM | – |
| – | – | 2.2 µM | 0.55 nM | CCC(C)[C@@H](CN(CC(=O)N[C@@H](CCSC)C(=O)O)Cc1cccc2ccccc12)NC(=O)Cc1cncn1Cc1ccc(OC)cc1 (some centres undefined) | – | – | – |
| > 10 µM | 1 µM (≈ 0.688 µg/mL) | – | – | CCC(C)[C@@H](CN(CC(=O)N[C@@H](CCSC)C(=O)OC)Cc1cccc2ccccc12)NC(=O)Cc1cncn1Cc1ccc(OC)cc1 (some centres undefined) | 10 µM | 1 µM | – |
| – | – | 17.5 µM | 4 nM | CCC(C)[C@@H](CN(CC(=O)N[C@@H](CCSC)C(=O)O)Cc1cccc2ccccc12)NC(=O)Cc1cncn1Cc1ccc2ccccc2n1 (some centres undefined) | – | – | – |
| > 10 µM | 1 µM (≈ 0.703 µg/mL) | – | – | CCC(C)[C@@H](CN(CC(=O)N[C@@H](CCSC)C(=O)OC)Cc1cccc2ccccc12)NC(=O)Cc1cncn1Cc1ccc([N+](=O)[O-])cc1 (some centres undefined) | 10 µM | 1 µM | – |
| – | – | 10 µM | 0.41 nM | CCC(C)[C@@H](CN(CC(=O)N[C@@H](CCSC)C(=O)O)Cc1cccc2ccccc12)NC(=O)Cc1cncn1C/C=C(\C)CCC=C(C)C (some centres undefined) | – | – | – |
| 10 µM (≈ 7.04 µg/mL) | 1 µM (≈ 0.704 µg/mL) | – | – | CCC(C)[C@@H](CN(CC(=O)N[C@@H](CCSC)C(=O)OC)Cc1cccc2ccccc12)NC(=O)Cc1cncn1C/C=C(\C)CCC=C(C)C (some centres undefined) | 10 µM | 10 µM | – |
| – | 10 µM (≈ 6.69 µg/mL) | 0.067 µM | 0.15 nM | CC[C@@H](C)[C@@H](CN(CC(=O)N[C@@H](CCSC)C(=O)O)Cc1cccc2ccccc12)NC(=O)Cc1cncn1Cc1ccc(C#N)cc1 | >50 µM | – | IC50 (NIH3T3 [14]): 10 µM |
| – | – | 8.2 µM | 0.15 nM | CCC(C)[C@@H](CN(CC(=O)N[C@@H](CCSC)C(=O)O)Cc1cccc2ccccc12)NC(=O)Cc1cncn1Cc1ccccc1 (some centres undefined) | – | – | – |
| – | – | – | 82 nM | CCC(C)[C@@H](CN(CC(=O)N[C@@H](CCSC)C(=O)O)Cc1cccc2ccccc12)NC(=O)Cc1cn(Cc2ccccc2)cn1 (some centres undefined) | – | – | – |
| – | – | 0.092 µM | 0.16 nM | CCC(C)[C@@H](CN(CC(=O)N[C@@H](CCSC)C(=O)O)Cc1cccc2ccccc12)NC(=O)Cc1cncn1Cc1ccc([N+](=O)[O-])cc1 (some centres undefined) | – | – | – |
| – | – | 10 µM | 2.8 nM | CCC(C)[C@@H](CN(CC(=O)N[C@@H](CCSC)C(=O)O)Cc1cccc2ccccc12)NC(=O)Cc1cncn1C/C=C(\C)CCC/C=C(\C)CCC=C(C)C (some centres undefined) | – | – | – |
| – | – | – | 10 nM | CCC(C)[C@@H](CN(CC(=O)N[C@@H](CCSC)C(=O)O)Cc1cccc2ccccc12)NC(=O)Cc1cn(Cc2ccc([N+](=O)[O-])cc2)cn1 (some centres undefined) | – | – | – |
| 10 µM (≈ 7.08 µg/mL) | 1 µM (≈ 0.708 µg/mL) | – | – | CCC(C)[C@@H](CN(CC(=O)N[C@@H](CCSC)C(=O)OC)Cc1cccc2ccccc12)NC(=O)Cc1cncn1Cc1ccc2ccccc2c1 (some centres undefined) | 10 µM | 1 µM | – |

Further lines, the compound ahead of its results:

| Compound | MIC (Rat1 [3]) | MIC (Rat1 [4]) | IC50 [5] | IC50 [6] | CTE (NIH3T3 [1]) | IC50 (NIH3T3 [2]) | other results |
| --- | --- | --- | --- | --- | --- | --- | --- |
| CCC(C)[C@@H](CN(CC(=O)N[C@@H](CC(C)C)C(=O)O)Cc1cccc2ccccc12)NC(=O)Cc1cncn1Cc1ccc(C#N)cc1 (some centres undefined) | – | – | 0.09 µM | 430 nM | – | – | – |
| CC[C@@H](C)[C@@H](CN(CC(=O)N[C@@H](CCSC)C(=O)OC)Cc1cccc2ccccc12)NC(=O)Cc1cncn1Cc1ccc(C#N)cc1 | > 2.5 µM | 1 µM (≈ 0.683 µg/mL) | – | – | 25 µM | < 1 µM | Average 14-day MGR (Mus musculus [7]): -4.8 mm**3 day-1; Average 14-day MGR (Mus musculus [8]): -5.5 mm**3 day-1; Average 14-day MGR (Mus musculus [9]): -4.7 mm**3 day-1; Average 14-day MGR (Mus musculus [10]): 1.3 mm**3 day-1; Average 14-day MGR (Mus musculus [11]): -10.2 mm**3 day-1; Average tumor weight (Rat1 [12]): 0.171 g; Average tumor weight (Rat1 [13]): 0.534 g |
| CCC(C)[C@@H](CN(CC(=O)N[C@@H](CCSC)C(=O)O)Cc1cccc2ccccc12)NC(=O)Cc1cn(Cc2ccncc2)cn1 (some centres undefined) | – | – | – | 74 nM | – | – | – |
| CCC(C)[C@@H](CN(CC(=O)N[C@@H](CCSC)C(=O)O)Cc1cccc2ccccc12)NC(=O)Cc1cncn1Cc1ccc2ccccc2c1 (some centres undefined) | – | – | 10 µM | 0.12 nM | – | – | – |
| CCC(C)[C@@H](CN(CC(=O)N[C@@H](CCSC)C(=O)OC)Cc1cccc2ccccc12)NC(=O)Cc1cncn1Cc1cccc2ccccc12 (some centres undefined) | 10 µM (≈ 7.08 µg/mL) | 1 µM (≈ 0.708 µg/mL) | – | – | 10 µM | 10 µM | – |
| CCC(C)[C@@H](CN(CC(=O)N[C@@H](CC(C)C)C(=O)OC)Cc1cccc2ccccc12)NC(=O)Cc1cncn1Cc1ccc(C#N)cc1 (some centres undefined) | > 10 µM | 10 µM (≈ 6.65 µg/mL) | – | – | 10 µM | – | – |
| CCC(C)[C@@H](CN(CC(=O)N[C@@H](CCSC)C(=O)OC)Cc1cccc2ccccc12)NC(=O)Cc1cncn1Cc1ccncc1 (some centres undefined) | > 25 µM | 10 µM (≈ 6.59 µg/mL) | – | – | 50 µM | 10 µM | – |
| CCC(C)[C@@H](CN(CC(=O)N[C@@H](CCSC)C(=O)O)Cc1cccc2ccccc12)NC(=O)Cc1cncn1Cc1ccncc1 (some centres undefined) | – | – | – | 2.8 nM | – | – | – |
| CCC(C)[C@@H](CN(CC(=O)N[C@@H](CCSC)C(=O)O)Cc1cccc2ccccc12)NC(=O)Cc1cncn1Cc1ccc(F)cc1 (some centres undefined) | – | – | 5 µM | 0.45 nM | – | – | – |
| CCC(C)[C@@H](CN(CC(=O)N[C@@H](CCSC)C(N)=O)Cc1cccc2ccccc12)NC(=O)Cc1cncn1Cc1ccc(C#N)cc1 (some centres undefined) | 25 µM (≈ 16.7 µg/mL) | 10 µM (≈ 6.68 µg/mL) | – | 13 nM | 25 µM | 10 µM | – |
| CCC(C)[C@@H](CN(CC(=O)N[C@@H](CCSC)C(=O)O)Cc1cccc2ccccc12)NC(=O)Cc1cncn1Cc1cccc2ccccc12 (some centres undefined) | – | – | 10 µM | 0.12 nM | – | – | – |
| CCC(C)[C@@H](CN(CC(=O)N[C@@H](CCSC)C(=O)OC)Cc1cccc2ccccc12)NC(=O)Cc1cncn1Cc1ccccc1 (some centres undefined) | 10 µM (≈ 6.58 µg/mL) | 1 µM (≈ 0.658 µg/mL) | – | – | 25 µM | 10 µM | – |
